Active and inactive are the calls of the source. The rule behind the calls is not given here.
Assays:
MCF7 [1] = assay: Cytotoxicity against human MCF7 cells at 1 to 100 uM after 12 hrs by MTT assay; type: functional, cell-based
Procedure, shortened: (§1)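 MCF-7 or HCT116 cells were seeded at 5×10^3 per well in DMEM with 10% FBS and grown 1 day at 37 °C, 5% CO2. Compounds in 1% DMSO were added at 1, 5, 10, 50, 100 or 250 µM. Viability was read by MTT after 12 h; each assay was done three times.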

HCT-116 [2] = assay: Drug metabolism in human HCT116 cells assessed as quercetin sulfate level at 30 uM after 1 hr by HPLC analysis; type: ADME, cell-based; conditions: hct-116, 1 h
Procedure, shortened: (§2)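 MCF-7 or HCT116 cells were seeded at 2×10^5 per well and grown 24 h at 37 °C, 5% CO2, then given 30 µM conjugate. At 1, 3, 6 and 12 h cells were PBS-washed, trypsinized, sonicated and filtered. Lysates were run on C18 HPLC (UV 340 nm). Each species is reported as a percentage of integrated peak area; peaks were identified by MALDI-TOF MS.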

HCT-116 [3] = assay: Cytotoxicity against human HCT116 cells at 1 to 100 uM after 12 hrs by MTT assay; type: functional, cell-based; procedure, shortened: as §1
[4] = Metabolic stability in human HCT116 cells assessed as compound remaining at 30 uM after 6 hrs by HPLC analysis; type: ADME, cell-based, HCT-116; conditions: read-out: Stability; procedure, shortened: as §2
MCF7 [5] = assay: Drug metabolism in human MCF7 cells assessed as methyl quercetin level at 30 uM after 12 hrs by HPLC analysis; type: ADME, cell-based; conditions: mcf7, 12 h; procedure, shortened: as §2
MCF7 [6] = assay: Drug metabolism in human MCF7 cells assessed as quercetin sulfate level at 30 uM after 3 hrs by HPLC analysis; type: ADME, cell-based; conditions: mcf7, 3 h; procedure, shortened: as §2
MCF7 [7] = assay: Drug metabolism in human MCF7 cells assessed as quercetin level at 30 uM after 12 hrs by HPLC analysis; type: ADME, cell-based; conditions: mcf7, 12 h; procedure, shortened: as §2
[8] = Metabolic stability in human MCF7 cells assessed as compound remaining at 30 uM after 1 hr by HPLC analysis; type: ADME, cell-based; conditions: read-out: Stability; procedure, shortened: as §2
HCT-116 [9] = assay: Drug metabolism in human HCT116 cells assessed as quercetin-glucuronide level at 30 uM after 3 hrs by HPLC analysis; type: ADME, cell-based; conditions: hct-116, 3 h; procedure, shortened: as §2
[10] = Metabolic stability in human MCF7 cells assessed as compound remaining at 30 uM after 3 hrs by HPLC analysis; type: ADME, cell-based; conditions: read-out: Stability; procedure, shortened: as §2
[11] = Metabolic stability in human MCF7 cells assessed as compound remaining at 30 uM after 6 hrs by HPLC analysis; type: ADME, cell-based; conditions: read-out: Stability; procedure, shortened: as §2
HCT-116 [12] = assay: Drug metabolism in human HCT116 cells assessed as quercetin-glucuronide level at 30 uM after 12 hrs by HPLC analysis; type: ADME, cell-based; conditions: hct-116, 12 h; procedure, shortened: as §2
HCT-116 [13] = assay: Drug metabolism in human HCT116 cells assessed as methyl quercetin level at 30 uM after 6 hrs by HPLC analysis; type: ADME, cell-based; conditions: hct-116, 6 h; procedure, shortened: as §2
[14] = Metabolic stability in human HCT116 cells assessed as compound remaining at 30 uM after 1 hr by HPLC analysis; type: ADME, cell-based, HCT-116; conditions: read-out: Stability; procedure, shortened: as §2
HCT-116 [15] = assay: Drug metabolism in human HCT116 cells assessed as quercetin-glucuronide level at 30 uM after 6 hrs by HPLC analysis; type: ADME, cell-based; conditions: hct-116, 6 h; procedure, shortened: as §2
MCF7 [16] = assay: Drug metabolism in human MCF7 cells assessed as quercetin sulfate level at 30 uM after 1 hr by HPLC analysis; type: ADME, cell-based; conditions: mcf7, 1 h; procedure, shortened: as §2
MCF7 [17] = assay: Drug metabolism in human MCF7 cells assessed as methyl quercetin level at 30 uM after 1 hr by HPLC analysis; type: ADME, cell-based; conditions: mcf7, 1 h; procedure, shortened: as §2
[18] = Metabolic stability in human HCT116 cells assessed as compound remaining at 30 uM after 3 hrs by HPLC analysis; type: ADME, cell-based, HCT-116; conditions: read-out: Stability; procedure, shortened: as §2
[19] = Half life of the compound in PBS buffer at pH 7.4 at 50 uM by HPLC analysis; type: physicochemical
Procedure, shortened: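 Compound at 50 µM in PBS pH 7.4, incubated at 37 °C. Aliquots were drawn at 0, 1, 3, 6, 12, 24, 48 and 96 h and analysed by C18 reverse-phase HPLC with an acetonitrile/0.1% formic acid gradient, detected by UV at 340 nm.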

[20] = Drug degradation in DMEM cell-free cell culture medium assessed as formation of quercetin at 50 uM after 1 hr by HPLC analysis; type: physicochemical
Procedure, shortened: (§3)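 Conjugates diluted from a 10 mM DMSO stock to 50 µM final in cell-free culture medium (DMEM with 10% FBS), held at 37 °C. Samples were taken at 0, 1, 3, 6, 12, 24, 48 and 96 h, vortexed, and run on C18 reverse-phase HPLC with an acetonitrile/0.1% formic acid gradient at 1 mL/min, detected by UV at 340 nm.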

MCF7 [21] = assay: Drug metabolism in human MCF7 cells assessed as quercetin-glucuronide level at 30 uM after 12 hrs by HPLC analysis; type: ADME, cell-based; conditions: mcf7, 12 h; procedure, shortened: as §2
[22] = Half life of the compound in DMEM cell-free cell culture medium at 50 uM by HPLC analysis; type: physicochemical; procedure, shortened: as §3
[23] = Solubility of the compound in PBS buffer at 0.5 to 300 uM; type: physicochemical
Procedure, shortened: (§4)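 DMSO stocks ([…]–10 mM) were serially diluted into PBS pH 7.4 or DMEM with 10% FBS to final 0.5, 5, 25, 50, 100, 200 µM (2% DMSO) and 300 µM (3% DMSO). Solubility was judged by forward light scattering in a laser nephelometer.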

HCT-116 [24] = assay: Drug metabolism in human HCT116 cells assessed as methyl quercetin level at 30 uM after 1 hr by HPLC analysis; type: ADME, cell-based; conditions: hct-116, 1 h; procedure, shortened: as §2
MCF7 [25] = assay: Metabolic stability in human MCF7 cells assessed as compound remaining at 30 uM after 12 hrs by HPLC analysis; type: ADME, cell-based; conditions: mcf7, 12 h; procedure, shortened: as §2
[26] = Metabolic stability in human HCT116 cells assessed as compound remaining at 30 uM after 12 hrs by HPLC analysis; type: ADME, cell-based, HCT-116; conditions: read-out: Stability; procedure, shortened: as §2
MCF7 [27] = assay: Drug metabolism in human MCF7 cells assessed as quercetin sulfate level at 30 uM after 12 hrs by HPLC analysis; type: ADME, cell-based; conditions: mcf7, 12 h; procedure, shortened: as §2
HCT-116 [28] = assay: Drug metabolism in human HCT116 cells assessed as methyl quercetin level at 30 uM after 12 hrs by HPLC analysis; type: ADME, cell-based; conditions: hct-116, 12 h; procedure, shortened: as §2
[29] = Solubility of the compound in DMEM cell-free cell culture medium up to 100 uM; type: physicochemical; procedure, shortened: as §4
HCT-116 [30] = assay: Drug metabolism in human HCT116 cells assessed as methyl quercetin level at 30 uM after 3 hrs by HPLC analysis; type: ADME, cell-based; conditions: hct-116, 3 h; procedure, shortened: as §2
MCF7 [31] = assay: Drug metabolism in human MCF7 cells assessed as quercetin-glucuronide level at 30 uM after 1 hr by HPLC analysis; type: ADME, cell-based; conditions: mcf7, 1 h; procedure, shortened: as §2

For CC(C)OC(=O)OCOc1cc(O)c2c(=O)c(O)c(-c3ccc(O)c(O)c3)oc2c1, the Activity (MCF7 [1]) was “Active”, the Stability (HCT-116 [2]) was “Stable” and the Activity (HCT-116 [3]) was “Active”. For the same molecule, the remaining at 6 h, 30 µM [4] was 18%, the Stability (MCF7 [5]) was “Stable” and the Stability (MCF7 [6]) was “Stable”. For the same molecule, the Stability (MCF7 [7]) was “Stable”, the remaining at 1 h, 30 µM [8] was 51% and the Stability (HCT-116 [9]) was “Stable”. The remaining at 3 h, 30 µM [10] was 6%, the remaining at 6 h, 30 µM [11] was 2% and the Stability (HCT-116 [12]) was “Stable”. For the same molecule, the Stability (HCT-116 [13]) was “Stable”, the remaining at 1 h, 30 µM [14] was 65% and the Stability (HCT-116 [15]) was “Stable”. The Stability (MCF7 [16]) was “Stable”, the Stability (MCF7 [17]) was “Stable” and the remaining at 3 h, 30 µM [18] was 34%. The half-life at 50 µM [19] was greater than 96 h, the Drug degradation [20] was “Active” and the Stability (MCF7 [21]) was “Stable”. The half-life at 50 µM [22] was 1 h, the solubility [23] was “Insoluble” and the Stability (HCT-116 [24]) was “Stable”. The Stability (MCF7 [25]) was “Stable”, the remaining at 12 h, 30 µM [26] was 12% and the Stability (MCF7 [27]) was “Stable”. For the same molecule, the Stability (HCT-116 [28]) was “Stable”, the solubility [29] was “soluble” and the Stability (HCT-116 [30]) was “Stable”. For the same molecule, the Stability (MCF7 [31]) was “Stable”.

Source: ChEMBL document CHEMBL2396515, “Quercetin-POC conjugates: Differential stability and bioactivity profiles between breast cancer (MCF-7) and colorectal carcinoma (HCT116) cell lines” (Bioorg Med Chem, 2013)
